In ChEMBL document CHEMBL2321662, “Azepines and piperidines with dual norepinephrine dopamine uptake inhibition and antidepressant activity” (ACS Med Chem Lett, 2013):
Calls of active or inactive are those of the source. The rule behind the calls is not given here.

Key:
[1] = biological target: Sodium-dependent noradrenaline transporter (Homo sapiens, UniProt P23975); assay: Inhibition of human recombinant NET expressed in HEK cells; format: cell-based, HEK293
Method in brief: (§1)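 HEK cells overexpressing human recombinant transporter; uptake inhibition read as block of a fluorescent substrate with a neurotransmitter uptake kit. Values averaged from at least n = 3, up to 2-fold variability.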

[2] = Intrinsic clearance in human liver microsomes; format: ADME, Microsome; settings: read-out: CLH
Method in brief: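 Human liver microsomes; intrinsic clearance reported in μL/min/mg.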

[3] = biological target: Sodium-dependent dopamine transporter (Homo sapiens, UniProt Q01959); assay: Inhibition of human recombinant DAT expressed in HEK cells; format: cell-based, HEK293
[4] = biological target: Sodium-dependent serotonin transporter (Homo sapiens, UniProt P31645); assay: Inhibition of human recombinant SERT expressed in HEK cells; format: cell-based, HEK293; method in brief: as §1
[5] = biological target: Voltage-gated inwardly rectifying potassium channel KCNH2 (Homo sapiens, UniProt Q12809); assay: Inhibition of human ERG expressed in CHO-K1 cells by electrophysiological assay; format: cell-based
Cytochrome P450 2D6 = Cytochrome P450 2D6 (Homo sapiens, UniProt P10635); assay: Inhibition of CYP2D6 (unknown origin); format: ADME
Rattus norvegicus [6] = assay: Antidepressant activity in sc dosed Sprague-Dawley rat assessed as increase of locomotor activity and stereotypic behavior; format: functional, organism-based
Method in brief: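 Rats were dosed sc. Spontaneous locomotion was scored over the last 15 min of the session: distance traveled from beam breaks, and stereotypy from repeated breaks of the same beam. Data are group means ± SEM, compared with vehicle by one-way ANOVA.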

Rattus norvegicus [7] = assay: Antidepressant activity in Sprague-Dawley rat assessed as reduction of immobility time at 0.3 mg/kg, sc measured for 5 mins by forced swimming test; format: functional, organism-based; parameters: dose 0.3 mg/kg
Method in brief: (§2)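 Sprague–Dawley rats dosed sc, then scored for immobility time in the forced-swim test. The positive control was desipramine at 15 mg/kg ip. Data are group means ± SEM, compared with vehicle by one-way ANOVA.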

Plasma = assay: Fraction unbound in Long Evans rat plasma; format: ADME, cell-free
Rattus norvegicus [8] = assay: In vivo NET occupancy in sc dosed Long Evans rat thalamus [3H]-MeNER administered 30 mins before [3H]-MeNER challenge measured after 90 mins; format: functional
Method in brief: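 Rats received test compound, then 30 min later sc [3H]MeNER as the NET radioligand, counted in thalamus. […] Mean reported; 95% CI typically ± half the mean.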

Rattus norvegicus [9] = assay: In vivo DAT occupancy in sc dosed Long Evans rat striatum using [3H]-PE2I administered 30 mins before [3H]-PE2I 35428 challenge measured after 60 mins; format: functional
Method in brief: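 Test compound given sc to rats; 30 min later [3H]PE2I given sc as DAT radioligand, quantified in striatum. […] Mean reported, 95% CI typically ± half the mean.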

Rattus norvegicus [10] = assay: Antidepressant activity in Sprague-Dawley rat assessed as reduction of immobility time at 1 to 30 mg/kg, sc measured for 5 mins by forced swimming test; format: functional, organism-based; method in brief: as §2
[11] = Ratio of drug level in whole brain to plasma in Long Evans rat; format: ADME, cell-free; settings: whole brain and plasma, read-out: BPR
Rattus norvegicus [12] = assay: Antidepressant activity in Sprague-Dawley rat assessed as reduction of immobility time at 2.4 to 7.3 mg/kg, sc measured for 5 mins by forced swimming test; format: functional, organism-based; method in brief: as §2
Rattus norvegicus [13] = assay: Antidepressant activity in Sprague-Dawley rat assessed as reduction of immobility time at 0.7 mg/kg, sc measured for 5 mins by forced swimming test; format: functional, organism-based; parameters: dose 0.7 mg/kg; method in brief: as §2
Rattus norvegicus [14] = organism: Rattus norvegicus; assay: animal or person; format: functional, organism-based; settings: Long Evans, Striatum
Rattus norvegicus [15] = assay: In vivo NET occupancy in sc dosed Long Evans rat thalamus assessed as unbound plasma levels equaling 50% occupancy using [3H]-MeNER administered 30 mins before [3H]-MeNER challenge measured after 90 mins; format: functional, organism-based
Rattus norvegicus [16] = assay: In vivo DAT occupancy in sc dosed Long Evans rat striatum using [3H]PE2I administered 30 mins before [3H]PE2I challenge measured after 60 mins
[17] = Metabolic stability of the compound assessed as GSH adduct formation; format: ADME
Rattus norvegicus [18] = assay: In vivo DAT occupancy in sc dosed Long Evans rat striatum assessed as unbound plasma levels equaling 50% occupancy using [3H]WIN 35428 administered 30 mins before [3H]WIN 35428 challenge measured after 60 mins; format: functional, organism-based
Rattus norvegicus [19] = assay: Antidepressant activity in Sprague-Dawley rat assessed as reduction of immobility time at 3 to 10 mg/kg, sc measured for 5 mins by forced swimming test; format: functional, organism-based
Method in brief: (§3)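 Rats (Sprague–Dawley) given test compound sc, then scored in forced-swim test for immobility time. Vehicle group comparison; desipramine control dosed 15 mg/kg ip. Data as group means ± SEM; significance vs vehicle by one-way ANOVA.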

Rattus norvegicus [20] = assay: Antidepressant activity in Sprague-Dawley rat assessed as reduction of immobility time at 1 mg/kg, sc measured for 5 mins by forced swimming test; format: functional, organism-based; parameters: dose 1 mg/kg; method in brief: as §3

Chain of Sodium-dependent serotonin transporter (P31645 whole entry): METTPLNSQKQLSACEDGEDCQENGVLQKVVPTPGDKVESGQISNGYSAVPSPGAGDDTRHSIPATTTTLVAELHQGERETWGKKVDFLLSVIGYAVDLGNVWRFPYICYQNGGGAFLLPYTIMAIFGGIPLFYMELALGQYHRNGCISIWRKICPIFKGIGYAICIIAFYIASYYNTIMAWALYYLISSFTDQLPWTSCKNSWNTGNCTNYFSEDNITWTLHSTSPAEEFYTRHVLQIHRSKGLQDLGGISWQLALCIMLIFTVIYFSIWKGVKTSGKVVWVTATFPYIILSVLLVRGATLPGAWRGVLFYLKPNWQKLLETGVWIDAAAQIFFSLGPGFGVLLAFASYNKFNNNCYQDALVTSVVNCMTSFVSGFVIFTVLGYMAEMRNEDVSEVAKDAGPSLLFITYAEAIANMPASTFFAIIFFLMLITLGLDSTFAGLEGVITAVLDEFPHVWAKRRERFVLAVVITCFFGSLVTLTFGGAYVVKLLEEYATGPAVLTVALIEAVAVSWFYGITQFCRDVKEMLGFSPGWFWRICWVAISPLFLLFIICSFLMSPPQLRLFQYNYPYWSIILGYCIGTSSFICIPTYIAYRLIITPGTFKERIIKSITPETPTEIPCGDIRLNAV
Chain of Sodium-dependent noradrenaline transporter (P23975 whole entry): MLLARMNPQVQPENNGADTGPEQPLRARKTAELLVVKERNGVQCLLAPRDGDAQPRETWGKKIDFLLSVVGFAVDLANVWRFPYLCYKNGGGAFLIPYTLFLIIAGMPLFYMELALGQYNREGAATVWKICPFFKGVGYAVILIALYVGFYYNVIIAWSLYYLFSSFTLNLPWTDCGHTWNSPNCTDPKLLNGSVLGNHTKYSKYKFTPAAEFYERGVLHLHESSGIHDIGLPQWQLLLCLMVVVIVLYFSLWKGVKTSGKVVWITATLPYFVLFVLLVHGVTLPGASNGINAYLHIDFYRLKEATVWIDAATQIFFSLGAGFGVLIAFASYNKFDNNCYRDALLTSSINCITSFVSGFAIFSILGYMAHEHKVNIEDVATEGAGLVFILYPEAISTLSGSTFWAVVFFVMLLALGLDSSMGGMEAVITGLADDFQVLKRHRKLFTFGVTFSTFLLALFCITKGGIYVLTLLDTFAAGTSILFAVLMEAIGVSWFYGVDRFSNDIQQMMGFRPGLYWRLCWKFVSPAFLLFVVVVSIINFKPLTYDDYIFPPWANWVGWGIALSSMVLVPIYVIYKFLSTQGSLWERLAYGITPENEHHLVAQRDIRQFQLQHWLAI
Chain of Sodium-dependent dopamine transporter (Q01959 whole entry): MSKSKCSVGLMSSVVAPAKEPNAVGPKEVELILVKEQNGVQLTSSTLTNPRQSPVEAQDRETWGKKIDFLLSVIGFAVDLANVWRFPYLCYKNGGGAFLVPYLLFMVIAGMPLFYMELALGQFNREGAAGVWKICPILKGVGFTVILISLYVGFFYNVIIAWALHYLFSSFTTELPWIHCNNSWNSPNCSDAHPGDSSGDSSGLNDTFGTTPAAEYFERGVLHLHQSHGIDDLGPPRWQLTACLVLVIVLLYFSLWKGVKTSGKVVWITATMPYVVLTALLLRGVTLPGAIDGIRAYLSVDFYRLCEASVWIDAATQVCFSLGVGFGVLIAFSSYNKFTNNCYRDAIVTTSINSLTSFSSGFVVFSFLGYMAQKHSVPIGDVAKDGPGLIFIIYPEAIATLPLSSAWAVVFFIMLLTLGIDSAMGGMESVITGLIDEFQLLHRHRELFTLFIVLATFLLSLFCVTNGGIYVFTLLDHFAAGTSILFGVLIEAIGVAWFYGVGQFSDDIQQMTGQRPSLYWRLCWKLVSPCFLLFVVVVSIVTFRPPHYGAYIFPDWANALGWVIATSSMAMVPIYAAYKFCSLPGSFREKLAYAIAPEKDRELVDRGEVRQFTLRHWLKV
Chain of Cytochrome P450 2D6 (P10635 whole entry): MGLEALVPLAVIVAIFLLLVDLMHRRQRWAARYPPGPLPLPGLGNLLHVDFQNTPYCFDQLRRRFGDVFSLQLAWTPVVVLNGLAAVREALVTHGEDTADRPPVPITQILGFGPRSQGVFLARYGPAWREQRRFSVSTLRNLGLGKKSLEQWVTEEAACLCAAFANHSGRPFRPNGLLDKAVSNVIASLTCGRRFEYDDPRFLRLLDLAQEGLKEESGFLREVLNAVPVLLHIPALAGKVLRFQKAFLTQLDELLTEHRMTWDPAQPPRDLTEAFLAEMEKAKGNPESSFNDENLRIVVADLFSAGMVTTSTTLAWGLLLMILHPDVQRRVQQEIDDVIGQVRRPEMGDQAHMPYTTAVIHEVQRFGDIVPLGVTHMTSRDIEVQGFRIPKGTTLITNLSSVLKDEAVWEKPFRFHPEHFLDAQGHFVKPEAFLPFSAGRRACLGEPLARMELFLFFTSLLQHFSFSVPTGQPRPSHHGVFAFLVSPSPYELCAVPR
Chain of Voltage-gated inwardly rectifying potassium channel KCNH2 (Q12809 whole entry): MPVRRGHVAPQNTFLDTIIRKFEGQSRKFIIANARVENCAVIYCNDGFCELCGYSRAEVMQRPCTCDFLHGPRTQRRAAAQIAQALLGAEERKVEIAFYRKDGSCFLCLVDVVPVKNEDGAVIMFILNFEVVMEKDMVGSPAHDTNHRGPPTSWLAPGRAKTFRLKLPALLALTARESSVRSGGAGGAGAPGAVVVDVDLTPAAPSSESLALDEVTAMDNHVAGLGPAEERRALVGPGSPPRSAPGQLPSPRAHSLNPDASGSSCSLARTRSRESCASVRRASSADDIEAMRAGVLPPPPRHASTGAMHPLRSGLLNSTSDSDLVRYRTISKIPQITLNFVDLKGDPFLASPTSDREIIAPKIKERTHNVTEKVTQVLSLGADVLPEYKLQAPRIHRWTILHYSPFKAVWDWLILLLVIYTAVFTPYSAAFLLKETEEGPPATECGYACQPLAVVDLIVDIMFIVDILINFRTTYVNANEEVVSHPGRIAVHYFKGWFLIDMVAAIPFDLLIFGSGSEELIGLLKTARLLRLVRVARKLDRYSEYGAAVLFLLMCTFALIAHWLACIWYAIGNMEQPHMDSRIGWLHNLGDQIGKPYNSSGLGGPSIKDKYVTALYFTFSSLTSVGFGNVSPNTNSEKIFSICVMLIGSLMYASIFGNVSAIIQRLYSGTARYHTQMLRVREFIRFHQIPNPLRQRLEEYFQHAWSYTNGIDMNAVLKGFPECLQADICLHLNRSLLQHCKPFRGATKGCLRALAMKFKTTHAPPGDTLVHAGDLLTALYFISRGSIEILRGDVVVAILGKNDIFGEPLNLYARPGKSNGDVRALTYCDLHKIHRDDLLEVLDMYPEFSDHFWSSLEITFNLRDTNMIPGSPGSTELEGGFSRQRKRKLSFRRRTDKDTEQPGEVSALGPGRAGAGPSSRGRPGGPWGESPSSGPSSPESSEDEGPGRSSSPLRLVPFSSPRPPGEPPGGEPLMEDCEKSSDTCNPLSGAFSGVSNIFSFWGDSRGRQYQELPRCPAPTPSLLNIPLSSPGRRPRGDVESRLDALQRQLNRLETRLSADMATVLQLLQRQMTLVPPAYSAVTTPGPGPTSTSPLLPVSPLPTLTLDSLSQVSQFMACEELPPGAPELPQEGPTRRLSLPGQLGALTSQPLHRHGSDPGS

With `OCC[C@]1(c2ccc(Cl)c(Cl)c2)CCCNC1` the Ki [1] was 3.3 nM, the microsomal CLint [2] was under 4 µL/min/mg and the Ki [3] was 9.3 nM. It also gave a Ki [4] of 42 nM, an IC50 [5] of over 33000 nM and an IC50 (Cytochrome P450 2D6) of over 20000 nM.
In the case of `Cc1cc(C2CC=CCN(C)C2)ccc1Cl` (stereo unspecified), the Ki [1] is reported as 130 nM, the microsomal CLint [2] is reported as 85 µL/min/mg and the Ki [3] is reported as 23 nM. It also gave a Ki [4] of 270 nM, an IC50 [5] of 26000 nM and an IC50 (Cytochrome P450 2D6) of 18000 nM.
`Clc1ccc(C2CC=CCNC2)cc1Cl` (racemic) gave a Ki [1] of 66 nM, a microsomal CLint [2] of 30 µL/min/mg and a Ki [3] of 6 nM. It also gave a Ki [4] of 220 nM and an IC50 (Cytochrome P450 2D6) of 5100 nM.
`OCC[C@@]1(c2ccc(Cl)c(Cl)c2)CCCNC1` showed a Ki [1] of 250 nM, a microsomal CLint [2] of under 4 µL/min/mg and a Ki [3] of 140 nM. It also gave a Ki [4] of 250 nM, an IC50 [5] of over 33000 nM and an IC50 (Cytochrome P450 2D6) of over 20000 nM.
`CN1CCCCC(c2ccc(Cl)c(Cl)c2)C1` (racemic) showed a Ki [1] of 74 nM, a Ki [3] of 8 nM and a Ki [4] of 260 nM. For the same compound, the IC50 [5] was 10000 nM.
`Fc1ccc(C2CC=CCNC2)cc1Cl` (stereo unspecified) showed a Ki [1] of 130 nM, a microsomal CLint [2] of 15 µL/min/mg and a Ki [3] of 68 nM. For the same compound, the Ki [4] was 1500 nM and the IC50 (Cytochrome P450 2D6) was 6400 nM.
In the case of `OCCN1CC=CC[C@H](c2ccc(Cl)c(Cl)c2)C1`, the Ki [1] is reported as 12 nM, the microsomal CLint [2] is reported as 52 µL/min/mg and the Ki [3] is reported as 37 nM. The Ki [4] was 150 nM, the IC50 [5] was 10000 nM and the IC50 (Cytochrome P450 2D6) was over 20000 nM.
Compound `OCC[C@@]1(c2cc3ccccc3o2)CCCNC1` has a Ki [1] of 430 nM and a Ki [3] of 400 nM.
`Clc1ccc(C2CCCCNC2)cc1Cl` (racemic) showed a Ki [1] of 130 nM, a microsomal CLint [2] of 35 µL/min/mg and a Ki [3] of 11 nM. The Ki [4] was 140 nM, the IC50 [5] was 6100 nM and the IC50 (Cytochrome P450 2D6) was 2300 nM.
`CN1CC=CC[C@@H](c2ccc(Cl)c(Cl)c2)C1` gave a Ki [1] of 54 nM, a microsomal CLint [2] of 86 µL/min/mg and a Ki [3] of 13 nM. The Ki [4] was 130 nM.
`Clc1cccc(C2CC=CCNC2)c1` (stereo unspecified) showed a Ki [1] of 430 nM, a Ki [3] of 240 nM and an IC50 [5] of over 33000 nM.
With `CN1CC=CCC(c2cc3ccccc3o2)C1` (stereo unspecified) the Ki [1] was 120 nM, the microsomal CLint [2] was 97 µL/min/mg and the Ki [3] was 60 nM. For the same compound, the Ki [4] was 800 nM, the IC50 [5] was 15000 nM and the IC50 (Cytochrome P450 2D6) was 6700 nM.
`COCCN1CC=CC[C@H](c2ccc(Cl)c(Cl)c2)C1` showed a Ki [1] of 15 nM, a microsomal CLint [2] of 150 µL/min/mg and a Ki [3] of 9 nM. For the same compound, the Ki [4] was 540 nM, the IC50 [5] was 5300 nM and the IC50 (Cytochrome P450 2D6) was 3900 nM.
For `CN1Cc2c(N)cccc2C(c2ccccc2)C1` (racemic) [NOMIFENSINE], the Activity (Rattus norvegicus [6]) was “Dose-dependent effect”, the Activity (Rattus norvegicus [7]) was “inactive” and the microsomal CLint [2] was 37 µL/min/mg. For the same compound, the “Cp(f)” value (Plasma) was 60.5%, the ED50 (Rattus norvegicus [8]) was 0.05 mg/kg and the ED50 (Rattus norvegicus [9]) was 0.7 mg/kg. The IC50 [5] was over 27000 nM, the IC50 (Cytochrome P450 2D6) was over 20000 nM and the Activity (Rattus norvegicus [10]) was “Active”. The Kp [11] was 10.1.
With `OCC[C@]1(c2cc3ccccc3o2)CCCNC1` the Activity (Rattus norvegicus [6]) was “inactive”, the Ki [1] was 4 nM and the microsomal CLint [2] was 22 µL/min/mg. For the same compound, the Activity (Rattus norvegicus [12]) was “Active”, the “Cp(f)” value (Plasma) was 75% and the Activity (Rattus norvegicus [13]) was “inactive”. For the same compound, the Ki [3] was 6 nM, the ED50 (Rattus norvegicus [8]) was 0.17 mg/kg and the EC50 (Rattus norvegicus [14]) was 33 nM. The Ki [4] was 230 nM, the EC50 (Rattus norvegicus [15]) was 5.6 nM and the IC50 (Cytochrome P450 2D6) was over 20000 nM. For the same compound, the ED50 (Rattus norvegicus [16]) was 0.8 mg/kg, the Stability [17] was “Stable” and the Kp [11] was 5.8.
In the case of `Clc1ccc([C@@H]2CC=CCNC2)cc1Cl`, the Ki [1] is reported as 24 nM, the microsomal CLint [2] is reported as 50 µL/min/mg and the Ki [3] is reported as 8 nM. The Ki [4] was 420 nM and the IC50 (Cytochrome P450 2D6) was 3100 nM.
For `C1=CCC(c2ccc3ccccc3c2)CNC1` (stereo unspecified), the Ki [1] was 25 nM, the microsomal CLint [2] was 94 µL/min/mg and the Ki [3] was 10 nM. For the same compound, the Ki [4] was 63 nM and the IC50 (Cytochrome P450 2D6) was 6600 nM.
`C1=CCC(c2cc3ccccc3o2)CNC1` (stereo unspecified) showed a Ki [1] of 46 nM, a microsomal CLint [2] of 83 µL/min/mg and a Ki [3] of 23 nM. It also gave a Ki [4] of 240 nM, an IC50 [5] of 19000 nM and an IC50 (Cytochrome P450 2D6) of 7800 nM.
`Cc1ccc(C2CC=CCNC2)cc1Cl` (stereo unspecified) gave a Ki [1] of 83 nM, a microsomal CLint [2] of 100 µL/min/mg and a Ki [3] of 49 nM. For the same compound, the Ki [4] was 600 nM, the IC50 [5] was over 27000 nM and the IC50 (Cytochrome P450 2D6) was 5600 nM.
In the case of `Clc1ccc([C@H]2CC=CCNC2)cc1Cl`, the Activity (Rattus norvegicus [6]) is reported as “Dose-dependent effect”, the Ki [1] is reported as 17 nM and the EC50 (Rattus norvegicus [18]) is reported as 220 nM. For the same compound, the microsomal CLint [2] was 33 µL/min/mg, the “Cp(f)” value (Plasma) was 7.7% and the Ki [3] was 6 nM. For the same compound, the Activity (Rattus norvegicus [19]) was “Active”, the ED50 (Rattus norvegicus [8]) was 0.5 mg/kg and the Activity (Rattus norvegicus [20]) was “inactive”. It also gave a Ki [4] of 220 nM, an ED50 (Rattus norvegicus [9]) of 0.8 mg/kg and an EC50 (Rattus norvegicus [15]) of 46 nM. The IC50 (Cytochrome P450 2D6) was 3900 nM, the Stability [17] was “Stable” and the Kp [11] was 4.8.
In the case of `Clc1ccc(C2CC=CCNC2)cc1` (stereo unspecified), the Ki [1] is reported as 250 nM, the Ki [3] is reported as 25 nM and the IC50 [5] is reported as over 31000 nM.
With `CN1CC=CCC(c2ccc(Cl)c(Cl)c2)C1` (racemic) the Ki [1] was 57 nM, the microsomal CLint [2] was 57 µL/min/mg and the Ki [3] was 5 nM. For the same compound, the Ki [4] was 100 nM.
Work on `CN1CC=CC[C@H](c2ccc(Cl)c(Cl)c2)C1` yielded a Ki [1] of 12 nM, a microsomal CLint [2] of 51 µL/min/mg and a Ki [3] of 3 nM. It also gave a Ki [4] of 83 nM.
Work on `Cc1cc(C2CC=CCNC2)ccc1Cl` (stereo unspecified) yielded a Ki [1] of 170 nM, a Ki [3] of 24 nM and an IC50 [5] of 26000 nM.
